Converted amounts (≈) assume the structure as drawn.
Legend:
Pichia kudriavzevii [1] = assay: Antifungal activity against Candida krusei E28 after 48 hrs by broth microdilution method; format: functional
Summary of the method: (§1)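 In vitro antifungal screening against eight strains. Compounds tested at concentrations in the range 62.5–1.95 µmol/L.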

Aspergillus fumigatus [2] = assay: Antifungal activity against Aspergillus fumigatus 231 after 24 hrs by broth microdilution method; format: functional; summary of the method: as §1
Lichtheimia corymbifera [3] = assay: Antifungal activity against Absidia corymbifera 272 after 24 hrs by broth microdilution method; format: functional; summary of the method: as §1
Trichosporon beigelii [4] = assay: Antifungal activity against Trichosporon beigelii 1188 after 24 hrs by broth microdilution method; format: functional; summary of the method: as §1
Trichosporon beigelii [5] = assay: Antifungal activity against Trichosporon beigelii 1188 after 48 hrs by broth microdilution method; format: functional; summary of the method: as §1
Aspergillus fumigatus [6] = assay: Antifungal activity against Aspergillus fumigatus 231 after 48 hrs by broth microdilution method; format: functional; summary of the method: as §1
[7] = test system: Trichophyton mentagrophytes; assay: Antifungal activity against Trichophyton mentagrophytes 445 after 24 hrs by broth microdilution method; format: functional; summary of the method: as §1
Pichia kudriavzevii [8] = assay: Antifungal activity against Candida krusei E28 after 24 hrs by broth microdilution method; format: functional; summary of the method: as §1
Candida albicans [9] = assay: Antifungal activity against Candida albicans ATCC 44859 after 24 hrs by broth microdilution method; format: functional; details: ATCC 44859, 24 h; summary of the method: as §1
Lichtheimia corymbifera [10] = assay: Antifungal activity against Absidia corymbifera 272 after 48 hrs by broth microdilution method; format: functional; summary of the method: as §1
[11] = test system: Mycobacterium tuberculosis; assay: Antitubercular activity against Mycobacterium tuberculosis H37Rv at 6.25 ug/ml by microplate alamar blue assay; format: functional
Summary of the method: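 Primary single-concentration screen at the TAACF against M. tuberculosis H37Rv (ATCC 27294) in BACTEC 12B medium, read by Microplate Alamar Blue Assay. Each compound was tested at 6.25 per mL, or at the molar equivalent of the highest-molecular-weight compound in its congener series.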

[12] = test system: Mycobacterium tuberculosis; assay: Antitubercular activity against Mycobacterium tuberculosis H37Rv by microplate alamar blue assay; format: functional
Candida tropicalis [13] = assay: Antifungal activity against Candida tropicalis ATCC 156 after 24 hrs by broth microdilution method; format: functional; details: ATCC 156, 24 h; summary of the method: as §1
Nakaseomyces glabratus [14] = assay: Antifungal activity against Candida glabrata 20/I after 48 hrs by broth microdilution method; format: functional; summary of the method: as §1
[15] = Lipophilicity, log K of the compound; format: physicochemical
Summary of the method: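 Mobile phase used methanol as organic modifier. The capacity factor k was measured and log k calculated from it. Chiral compounds were measured several times.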

Nakaseomyces glabratus [16] = assay: Antifungal activity against Candida glabrata 20/I after 24 hrs by broth microdilution method; format: functional; summary of the method: as §1
[17] = test system: Trichophyton mentagrophytes; assay: Antifungal activity against Trichophyton mentagrophytes 445 after 48 hrs by broth microdilution method; format: functional; summary of the method: as §1
Candida albicans [18] = assay: Antifungal activity against Candida albicans ATCC 44859 after 48 hrs by broth microdilution method; format: functional; details: ATCC 44859, 48 h; summary of the method: as §1
Candida tropicalis [19] = assay: Antifungal activity against Candida tropicalis ATCC 156 after 48 hrs by broth microdilution method; format: functional; details: ATCC 156, 48 h; summary of the method: as §1

Compound	IC80 (Pichia kudriavzevii [1])	IC80 (Aspergillus fumigatus [2])	IC80 (Lichtheimia corymbifera [3])	IC80 (Trichosporon beigelii [4])	IC80 (Trichosporon beigelii [5])	IC80 (Aspergillus fumigatus [6])	IC80 [7]	IC80 (Pichia kudriavzevii [8])	IC80 (Candida albicans [9])	IC80 (Lichtheimia corymbifera [10])	inhibition at 6.25 µg/mL [11]	MIC [12]	IC80 (Candida tropicalis [13])	IC80 (Nakaseomyces glabratus [14])	log K [15]	IC80 (Nakaseomyces glabratus [16])	IC80 [17]	IC80 (Candida albicans [18])	IC80 (Candida tropicalis [19])
CC(C)[C@@H](NC(=O)OCc1ccccc1)C(=O)Oc1ccc(Cl)cc1C(=O)Nc1ccc(Cl)cc1	31.2 µg/mL (≈ 60.6 µM)	> 62.5 µg/mL	> 62.5 µg/mL	> 62.5 µg/mL	> 62.5 µg/mL	> 62.5 µg/mL	15.6 µg/mL (≈ 30.3 µM)	31.2 µg/mL (≈ 60.6 µM)	> 62.5 µg/mL	> 62.5 µg/mL	77%	> 6.25 µg/mL	> 62.5 µg/mL	> 62.5 µg/mL	0.9417	> 62.5 µg/mL	15.6 µg/mL (≈ 30.3 µM)	> 62.5 µg/mL	> 62.5 µg/mL
O=C(CNC(=O)OCc1ccccc1)Oc1ccc(Cl)cc1C(=O)Nc1cccc(Cl)c1	62.5 µg/mL (≈ 132 µM)	> 62.5 µg/mL	62.5 µg/mL (≈ 132 µM)	> 62.5 µg/mL	> 62.5 µg/mL	> 62.5 µg/mL	31.2 µg/mL (≈ 66 µM)	62.5 µg/mL (≈ 132 µM)	> 62.5 µg/mL	62.5 µg/mL (≈ 132 µM)	7%	> 6.25 µg/mL	> 62.5 µg/mL	> 62.5 µg/mL	0.6119	62.5 µg/mL (≈ 132 µM)	31.2 µg/mL (≈ 66 µM)	> 62.5 µg/mL	> 62.5 µg/mL
C[C@H](NC(=O)OCc1ccccc1)C(=O)Oc1ccc(Cl)cc1C(=O)Nc1cccc(Cl)c1	31.2 µg/mL (≈ 64.1 µM)	62.5 µg/mL (≈ 128 µM)	15.6 µg/mL (≈ 32.1 µM)	> 62.5 µg/mL	> 62.5 µg/mL	> 62.5 µg/mL	7.81 µg/mL (≈ 16 µM)	31.2 µg/mL (≈ 64.1 µM)	31.2 µg/mL (≈ 64.1 µM)	15.6 µg/mL (≈ 32.1 µM)	97%	3.13 µg/mL (≈ 6.42 µM)	> 62.5 µg/mL	> 62.5 µg/mL	0.6995	31.2 µg/mL (≈ 64.1 µM)	7.81 µg/mL (≈ 16 µM)	> 62.5 µg/mL	> 62.5 µg/mL
O=C(CNC(=O)OCc1ccccc1)Oc1ccc(Cl)cc1C(=O)Nc1ccc(Cl)c(Cl)c1	> 62.5 µg/mL	> 62.5 µg/mL	62.5 µg/mL (≈ 123 µM)	> 62.5 µg/mL	> 62.5 µg/mL	> 62.5 µg/mL	31.2 µg/mL (≈ 61.5 µM)	> 62.5 µg/mL	> 62.5 µg/mL	> 62.5 µg/mL	0%	> 6.25 µg/mL	> 62.5 µg/mL	> 62.5 µg/mL	0.8639	> 62.5 µg/mL	31.2 µg/mL (≈ 61.5 µM)	> 62.5 µg/mL	> 62.5 µg/mL
CC(C)[C@H](NC(=O)OCc1ccccc1)C(=O)Oc1ccc(Cl)cc1C(=O)Nc1ccc(Cl)cc1	15.6 µg/mL (≈ 30.3 µM)	> 62.5 µg/mL	> 62.5 µg/mL	> 62.5 µg/mL	31.2 µg/mL (≈ 60.6 µM)	> 62.5 µg/mL	15.6 µg/mL (≈ 30.3 µM)	31.2 µg/mL (≈ 60.6 µM)	> 62.5 µg/mL	> 62.5 µg/mL	38%	> 6.25 µg/mL	> 62.5 µg/mL	> 62.5 µg/mL	0.9421	> 62.5 µg/mL	15.6 µg/mL (≈ 30.3 µM)	> 62.5 µg/mL	> 62.5 µg/mL
NNC(=O)c1ccncc1 [ISONIAZID]	–	–	–	–	–	–	–	–	–	–	–	0.025 µg/mL (≈ 0.182 µM)	–	–	–	–	–	–	–

Source: ChEMBL document CHEMBL1154547, “Salicylanilide esters of N-protected amino acids as novel antimicrobial agents” (Bioorg Med Chem Lett, 2009)
